Screening results (PubChem)
GSK3A inh: blockers of GSK3A enzyme activity – biochemical, luminescence, cell-free homogeneous, HTS, primary screen; inhibition, % at 10 µM; actives 0.1% (n = 320,000); Glycogen synthase kinase-3 alpha (Homo sapiens), P49840; GSK-3 alpha kinase, ADP-Glo luminescence, 60 min;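 active = more than half of replicates show inhibition above 20%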;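 also: GST-tagged GSK-3 alpha with peptide substrate and 25 µM ATP; 0% = DMSO neutral wells and 100% = GW8510 positive control wells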
Target sequence (P49840 whole entry, looked up): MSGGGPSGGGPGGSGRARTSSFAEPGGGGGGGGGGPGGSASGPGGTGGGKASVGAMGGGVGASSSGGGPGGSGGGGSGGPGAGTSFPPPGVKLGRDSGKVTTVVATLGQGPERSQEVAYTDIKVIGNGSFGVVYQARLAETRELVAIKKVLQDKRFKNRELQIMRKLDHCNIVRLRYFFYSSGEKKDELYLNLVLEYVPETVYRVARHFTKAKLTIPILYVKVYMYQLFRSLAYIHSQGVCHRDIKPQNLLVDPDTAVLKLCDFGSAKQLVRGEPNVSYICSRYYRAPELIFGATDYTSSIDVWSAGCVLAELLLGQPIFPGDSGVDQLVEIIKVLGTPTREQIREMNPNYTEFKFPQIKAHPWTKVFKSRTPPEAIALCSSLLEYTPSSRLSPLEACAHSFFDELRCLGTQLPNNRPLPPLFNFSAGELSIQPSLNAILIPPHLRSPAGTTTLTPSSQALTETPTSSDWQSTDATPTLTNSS
DYRK1A inh: rat Dyrk1A kinase inhibitors, primary screen, biochemical, single point, plate reader | Dual specificity tyrosine-phosphorylation-regulated kinase 1A (Rattus norvegicus), Q63470 | ADP-Glo luminescence, NFATc1 peptide | inhibition, % at 12.5 µM | actives 0.43% (n = 310,000) | AID 504441, 2011; in the data active = inhibition above about 50%;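 also: plate controls were vehicle with enzyme for no effect and no enzyme for full effect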
STK33 kinase inh: inhibitors of purified STK33 kinase, primary screen, biochemical, ADP-Glo luminescence, homogeneous, cell-free; Serine/threonine-protein kinase 33 (Homo sapiens), Q9BYT3; MBP phosphorylation; inhibition, % at 10 µM; actives 0.073% (n = 320,000); AID 2661, 2010;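 active = inhibition at or above 25%, using the most active replicate where run in duplicate; inactive = inhibition below 25%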
GSK3B inh: human GSK3beta kinase inhibitors, primary screen, biochemical, cell-free homogeneous, HTS; Glycogen synthase kinase-3 beta (Homo sapiens), P49841; GST-GSK3beta kinase, ADP-Glo luminescence, 60 min; stronger effect = lower value; activity score (negative = inhibition), % at 10 µM; actives 0.038% (n = 300,000); AID 2097, 2009;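 active = more than half of replicate wells score below -50%, meaning over 50% inhibition versus plate controls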;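 also: 0% = median DMSO wells and -100% = median GW8510 positive control wells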
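Test system – GST-tagged human GSK3beta kinase, cell-free · Incubation – 60 min enzyme reaction, room temperature · Signal – ADP-Glo luminescence · Also added – peptide substrate and ATP at 25 µM · Controls – DMSO neutral wells and GW8510 at 20 µM as positive · Buffer or medium – Tris/MgCl2 kinase buffer · Measure – Luminescence-derived activity versus plate DMSO and GW8510 wells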
Starred values were filed as active, the others as inactive; . = not tested or not shown. The sample as a whole holds a higher share of hits than the screen did.

SMILES	GSK3A inh	DYRK1A inh	STK33 kinase inh	GSK3B inh
Nc1nc(Nc2ccc(Cl)cc2)nc(NCCO)c1[N+](=O)[O-]	55*	.	3	-16
COc1ccc(NC(=O)NNC(=O)c2ccccc2-n2cccc2)cc1OC	-1	-7	.	1
COc1ccc(-c2nn(-c3ccccc3)cc2/C=N/O)cc1	46	41	0	-54*
c1ccc(Nc2ccnc(Nc3ccccc3)n2)cc1	14	38	36*	0
Cc1cc(C=C2C(=O)c3ccccc3C2=O)c(C)n1-c1cccc(C(=O)O)c1	-1	21	43*	-1
O=C(CN1C(=O)CCC1=O)Nc1cccc2c1C(=O)NC2=O	98*	2	-1	-80*
O=C1CCNc2cc3ccccc3cc21	7	76*	2	2
CC(C)(C)NC(=O)C(c1ccc(O)cc1)N(C(=O)CCC(=O)Nc1nccs1)c1ccc(F)cc1 (stereo unspecified)	1	-2	-1	2
O=C1CC[C@@H]2CC(N3CCN(c4ccccc4)CC3)C[C@@H]3CCN1[C@H]23 (stereo partly specified)	.	-38	.	.
O=C(Nc1ccc(NS(=O)(=O)c2ccccc2)cc1)c1cccnc1	-2	-1	0	-3
CN(C)C(=O)CSc1ncnc2scc(-c3ccccc3)c12	1	9	0	-2
COc1cc(/C=C2\SC(=Nc3ccc(Cl)c(C(=O)O)c3)NC2=O)c(Br)c(Br)c1O	22	65*	35*	-15
c1cncc(Nc2nc(-c3cccnc3)cs2)c1	10	32	34*	-11
O=c1c2ccccc2oc2cc(-c3ccc4[nH]ccc4c3)ccc12	-1	-6	0	2
COc1ccc(NC(=O)c2cc(S(=O)(=O)N3CCCC3)cn2C)cc1Cl	-2	-2	-1	-1
Fc1cccc(Cl)c1CSc1nnc(-c2ccncc2)o1	57*	37	2	-34
Cc1ccc(S(=O)(=O)N2CCOCC2)cc1NC(=O)COC(=O)c1cnc(Cl)c(Cl)c1	.	-1	.	.
O=C(C1CCN(S(=O)(=O)c2ccc(Cl)s2)CC1)N1CCN(c2ccccc2)CC1	.	-3	.	.
C/C(=N/Nc1ccnc2cc(Cl)ccc12)c1ccc(O)cc1	0	11	32*	0
COc1ccc(S(=O)(=O)N2CCOCC2)cc1N=Nc1sc(N)nc1-c1ccccc1	0	3	-2	1
CC(=O)c1ccc(N=Nc2c(C)[nH][nH]c2=O)cc1	26	24	3	-8
NNc1nc(Nc2ccccc2)nc(Nc2ccccc2)n1	-3	-23	1	0
Cc1ccc(/C=C2/Sc3ccc(C(=O)NCCN4CCOCC4)cc3NC2=O)cc1	-2	.	-1	-3
CS(=O)(=O)N1CCN(c2ccccc2NC(=O)c2ccc(Br)o2)CC1	53*	43	23	2
CCOc1ccc(-n2c(C)nc3cc(C(=O)NCc4ccc5c(c4)OCO5)ccc32)cc1	-1	-1	1	3
SMILES	GSK3A inh	DYRK1A inh	STK33 kinase inh	GSK3B inh
COc1cccc(/C=C2/Sc3ccc(C(=O)NCCN4CCCC4)cc3NC2=O)c1	1	18	1	-67*
Nc1nc(NCCCN2CCOCC2)nc(Nc2ccc(F)cc2)c1[N+](=O)[O-]	51*	10	0	12
COc1ccc(C(=O)O/N=C(\C)c2ccccc2)cc1	25	37	29*	-28
c1cncc(-c2nc(-c3cccs3)cs2)c1	1	30	2	-8
CC(C)CCNc1nc(N)c([N+](=O)[O-])c(NCCO)n1	80*	.	3	-67*
N#Cc1c2n(c3c(=O)[nH]cnc13)CCCC2	20	2	2	1
COC(=O)c1nnn(-c2nonc2N)c1CN1CCc2ccccc21	64*	5	-2	-6
Cc1nn(-c2ccccc2C(F)(F)F)c(=O)c2noc(C)c12	1	.	-1	10
CCc1nc2sc3c(c2c(=O)n1N)CC(C)(C)OC3	-2	0	2	1
CN(c1ncnc(N)c1[N+](=O)[O-])C1CCS(=O)(=O)C1 (stereo unspecified)	55*	16	-1	-37
C/C(=N\NC(=O)c1nnn(-c2nonc2N)c1-c1cccs1)c1cccc(O)c1	66*	11	0	0
CCOc1cccc(-c2c(C(=O)N/N=C(\C)c3ccncc3)nnn2-c2nonc2N)c1	69*	0	0	-20
